How the values were obtained:
Acetylcholinesterase = target: T1, Acetylcholinesterase (Mus musculus, UniProt P21836); assay: Inhibition of mouse brain AChE after 1 hr by modified Ellman's colorimetric method
T1 sequence (P21836 whole entry): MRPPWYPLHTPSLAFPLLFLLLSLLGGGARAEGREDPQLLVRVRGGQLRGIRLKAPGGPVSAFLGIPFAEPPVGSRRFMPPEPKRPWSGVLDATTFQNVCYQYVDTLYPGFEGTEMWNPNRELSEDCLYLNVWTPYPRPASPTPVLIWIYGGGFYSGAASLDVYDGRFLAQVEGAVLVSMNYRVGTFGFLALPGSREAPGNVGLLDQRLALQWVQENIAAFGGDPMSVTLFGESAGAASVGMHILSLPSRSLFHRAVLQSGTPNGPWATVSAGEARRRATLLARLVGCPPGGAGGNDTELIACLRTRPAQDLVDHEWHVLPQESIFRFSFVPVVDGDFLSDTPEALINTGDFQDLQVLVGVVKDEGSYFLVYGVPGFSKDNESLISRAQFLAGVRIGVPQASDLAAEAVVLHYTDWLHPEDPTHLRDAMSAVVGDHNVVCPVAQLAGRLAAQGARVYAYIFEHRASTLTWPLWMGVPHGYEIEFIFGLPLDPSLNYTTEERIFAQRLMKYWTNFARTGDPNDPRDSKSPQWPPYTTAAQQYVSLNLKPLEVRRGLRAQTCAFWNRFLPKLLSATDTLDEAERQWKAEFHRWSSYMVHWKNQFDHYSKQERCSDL
Method in brief: (§1)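 Enzyme from mouse brain extract. Compounds preincubated with enzyme 1 h at 37 °C, then acetylthiocholine plus DTNB added. Absorbance read at 415 nm at 2 min intervals. Activity expressed as percent of DMSO solvent control. Seven concentrations tested. IC50 from nonlinear regression of sigmoidal dose–response, accepted only if r² ≥ 0.95. Mean of at least four independent measurements.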

Cholinesterase = Cholinesterase (Mus musculus, UniProt Q03311); assay: Inhibition of mouse serum BChE after 1 hr by modified Ellman's colorimetric method
Method in brief: as §1, with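 “serum” for “brain”, “butyrylthiocholine” for “acetylthiocholine”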

Chain of Cholinesterase (Q03311 whole entry): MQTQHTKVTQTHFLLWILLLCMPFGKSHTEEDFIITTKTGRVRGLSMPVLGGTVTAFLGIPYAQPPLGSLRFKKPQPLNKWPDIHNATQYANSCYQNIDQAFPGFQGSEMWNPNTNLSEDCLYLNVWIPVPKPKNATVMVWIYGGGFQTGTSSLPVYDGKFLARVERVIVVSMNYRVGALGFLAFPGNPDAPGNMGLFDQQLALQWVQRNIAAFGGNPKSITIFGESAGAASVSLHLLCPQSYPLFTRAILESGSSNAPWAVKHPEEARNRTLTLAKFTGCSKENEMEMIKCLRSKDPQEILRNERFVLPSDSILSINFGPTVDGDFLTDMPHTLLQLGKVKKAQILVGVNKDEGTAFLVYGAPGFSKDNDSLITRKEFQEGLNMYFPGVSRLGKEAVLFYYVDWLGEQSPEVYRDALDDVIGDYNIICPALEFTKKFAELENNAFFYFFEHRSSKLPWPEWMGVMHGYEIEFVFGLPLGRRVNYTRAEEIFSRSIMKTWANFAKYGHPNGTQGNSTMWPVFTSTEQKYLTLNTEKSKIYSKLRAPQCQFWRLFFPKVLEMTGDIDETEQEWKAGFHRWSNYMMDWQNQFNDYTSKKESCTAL

CN1c2ccc(OC(=O)NCc3ccccc3)cc2[C@]2(C)CCN(CCc3ccccc3)[C@H]12
IC50 (Acetylcholinesterase): 0.18 µM
IC50 (Cholinesterase): 6.6 nM

CC(=O)c1ccc(NC(=O)Oc2ccc3c(c2)[C@]2(C)CCN(CCc4ccccc4)[C@@H]2N3C)cc1
IC50 (Acetylcholinesterase): > 100 µM
IC50 (Cholinesterase): 5900 nM

CN1c2ccc(OC(=O)Nc3ccc(Cl)cc3)cc2[C@]2(C)CCN(CCc3ccccc3)[C@H]12
IC50 (Acetylcholinesterase): > 100 µM
IC50 (Cholinesterase): 370 nM

CN1c2ccc(OC(=O)Nc3ccc(-c4ccccc4)cc3)cc2[C@]2(C)CCN(CCc3ccccc3)[C@H]12
IC50 (Acetylcholinesterase): > 100 µM
IC50 (Cholinesterase): 1100 nM

CN1c2ccc(OC(=O)NCCc3ccccc3)cc2[C@]2(C)CCN(CCc3ccccc3)[C@H]12
IC50 (Acetylcholinesterase): 0.45 µM
IC50 (Cholinesterase): 16 nM

CN(C)c1ccc(NC(=O)Oc2ccc3c(c2)[C@]2(C)CCN(CCc4ccccc4)[C@@H]2N3C)cc1
IC50 (Acetylcholinesterase): > 100 µM
IC50 (Cholinesterase): 79 nM

CCCCCCNC(=O)Oc1ccc2c(c1)[C@]1(C)CCN(CCc3ccccc3)[C@@H]1N2C
IC50 (Acetylcholinesterase): 0.97 µM
IC50 (Cholinesterase): 14 nM

CN1c2ccc(OC(=O)Nc3ccccc3)cc2[C@]2(C)CCN(CCc3ccccc3)[C@H]12
IC50 (Acetylcholinesterase): 1.6 µM
IC50 (Cholinesterase): 340 nM

CN1c2ccc(OC(=O)Nc3ccc([N+](=O)[O-])cc3)cc2[C@]2(C)CCN(CCc3ccccc3)[C@H]12
IC50 (Acetylcholinesterase): > 100 µM
IC50 (Cholinesterase): 6700 nM

CNC(=O)Oc1ccc2c(c1)[C@]1(C)CCN(C)[C@@H]1N2C [PHYSOSTIGMINE]
IC50 (Acetylcholinesterase): 0.04 µM
IC50 (Cholinesterase): 280 nM

CN1c2ccc(OC(=O)NCC3CCCCC3)cc2[C@]2(C)CCN(CCc3ccccc3)[C@H]12
IC50 (Acetylcholinesterase): 2.5 µM
IC50 (Cholinesterase): 1.8 nM

CC(C)c1ccc(NC(=O)Oc2ccc3c(c2)[C@]2(C)CCN(CCc4ccccc4)[C@@H]2N3C)cc1 [PHENETHYLCYMSERINE]
IC50 (Acetylcholinesterase): > 100 µM
IC50 (Cholinesterase): 540 nM

COc1ccc(NC(=O)Oc2ccc3c(c2)[C@]2(C)CCN(CCc4ccccc4)[C@@H]2N3C)cc1
IC50 (Acetylcholinesterase): 33 µM
IC50 (Cholinesterase): 83 nM

CN1c2ccc(OC(=O)Nc3ccc(Oc4ccccc4)cc3)cc2[C@]2(C)CCN(CCc3ccccc3)[C@H]12
IC50 (Acetylcholinesterase): > 100 µM
IC50 (Cholinesterase): 2000 nM

CN1c2ccc(OC(=O)Nc3ccc4c(c3)OCO4)cc2[C@]2(C)CCN(CCc3ccccc3)[C@H]12
IC50 (Acetylcholinesterase): 1.9 µM
IC50 (Cholinesterase): 100 nM

CNC(=O)Oc1ccc2c(c1)[C@]1(C)CCN(CCc3ccccc3)[C@@H]1N2C
IC50 (Acetylcholinesterase): 0.17 µM
IC50 (Cholinesterase): 10 nM

CN1c2ccc(OC(=O)NC3CCCCC3)cc2[C@]2(C)CCN(CCc3ccccc3)[C@H]12
IC50 (Acetylcholinesterase): 5.6 µM
IC50 (Cholinesterase): 22 nM

CCCCCCOc1ccc(NC(=O)Oc2ccc3c(c2)[C@]2(C)CCN(CCc4ccccc4)[C@@H]2N3C)cc1
IC50 (Acetylcholinesterase): > 100 µM
IC50 (Cholinesterase): 1400 nM

CN1c2ccc(OC(=O)Nc3ccc4ccccc4c3)cc2[C@]2(C)CCN(CCc3ccccc3)[C@H]12
IC50 (Acetylcholinesterase): 44 µM
IC50 (Cholinesterase): 580 nM

CCCCc1ccc(NC(=O)Oc2ccc3c(c2)[C@]2(C)CCN(CCc4ccccc4)[C@@H]2N3C)cc1
IC50 (Acetylcholinesterase): 48 µM
IC50 (Cholinesterase): 980 nM

COc1ccc(NC(=O)Oc2ccc3c(c2)[C@]2(C)CCN(CCc4ccccc4)[C@@H]2N3C)cc1OC
IC50 (Acetylcholinesterase): 11 µM
IC50 (Cholinesterase): 97 nM

CN1c2ccc(OC(=O)Nc3ccc(C(C)(C)C)cc3)cc2[C@]2(C)CCN(CCc3ccccc3)[C@H]12
IC50 (Acetylcholinesterase): 15 µM
IC50 (Cholinesterase): 430 nM

Reference: ChEMBL document CHEMBL1154942, “Design, synthesis and evaluation of carbamate-modified (-)-N(1)-phenethylnorphysostigmine derivatives as selective butyrylcholinesterase inhibitors” (Bioorg Med Chem Lett, 2010)
